Laboratory results reported in ChEMBL document CHEMBL1149144, “Structure-based design of potent retinoid X receptor alpha agonists” (J Med Chem, 2004).

Columns and labels:
[1] = target: T1, Retinoic acid receptor RXR-alpha (Homo sapiens, UniProt P19793); assay: Binding affinity for retinoid X receptor alpha (RXRalpha), using 9-cis-[3H]-retinoic acid
T1 sequence (P19793 whole entry): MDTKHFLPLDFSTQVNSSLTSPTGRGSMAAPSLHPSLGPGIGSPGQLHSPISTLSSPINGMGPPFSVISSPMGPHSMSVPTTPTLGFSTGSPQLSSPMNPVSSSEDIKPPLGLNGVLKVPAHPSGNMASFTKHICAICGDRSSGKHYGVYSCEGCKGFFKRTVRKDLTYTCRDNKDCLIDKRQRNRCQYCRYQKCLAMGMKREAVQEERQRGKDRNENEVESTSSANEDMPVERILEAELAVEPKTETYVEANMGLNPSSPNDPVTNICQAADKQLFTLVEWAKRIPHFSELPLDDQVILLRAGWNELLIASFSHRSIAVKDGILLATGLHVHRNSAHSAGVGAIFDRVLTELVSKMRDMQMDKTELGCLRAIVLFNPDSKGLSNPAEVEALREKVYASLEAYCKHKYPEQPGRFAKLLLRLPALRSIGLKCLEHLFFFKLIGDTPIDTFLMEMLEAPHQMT
Summary of the method: (§1)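 Scintillation proximity binding assay; Ki from competition of 2.5 nM 9-cis-RA at RXRα and RARα, with test compound up to 10 µM.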

[2] = target: T2, Retinoic acid receptor alpha (Homo sapiens, UniProt P10276); assay: Binding affinity for retinoic acid receptor alpha (RARalpha), using 9-cis-[3H]-retinoic acid; summary of the method: as §1
T2 sequence (P10276 whole entry): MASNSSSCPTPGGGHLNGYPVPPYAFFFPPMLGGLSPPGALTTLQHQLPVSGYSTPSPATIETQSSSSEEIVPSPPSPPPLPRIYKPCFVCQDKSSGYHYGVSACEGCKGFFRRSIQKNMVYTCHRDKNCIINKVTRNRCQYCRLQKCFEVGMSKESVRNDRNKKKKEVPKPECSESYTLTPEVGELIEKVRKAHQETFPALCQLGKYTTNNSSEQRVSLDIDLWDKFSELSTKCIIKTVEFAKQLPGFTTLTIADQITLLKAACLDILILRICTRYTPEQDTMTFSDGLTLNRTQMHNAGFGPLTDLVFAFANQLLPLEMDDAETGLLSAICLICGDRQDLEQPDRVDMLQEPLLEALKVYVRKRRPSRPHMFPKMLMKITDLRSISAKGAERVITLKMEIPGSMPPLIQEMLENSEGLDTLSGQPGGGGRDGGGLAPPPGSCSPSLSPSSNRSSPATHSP

[3] = target: T2, Retinoic acid receptor alpha; assay: Effective concentration for Retinoic acid receptor alpha activity in CV-1 cells; type: functional, cell-based
Summary of the method: (§2)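 CV-1 monkey kidney cells transiently transfected with a full-length hRXRα expression vector (RXRα) or a GAL4-hRARα vector (RARα), each with an RXRα- or RARα-responsive reporter gene construct. Top concentration 10 µM; EC50 calculated from the reporter response.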

[4] = target: T1, Retinoic acid receptor RXR-alpha; assay: Effective concentration for Retinoid X receptor alpha activity in CV-1 cells; type: functional, cell-based; summary of the method: as §2
[5] = test system: Rattus norvegicus; assay: Effect on aspartate aminotransferase release by liver at 3 mg/kg was measured in vivo in rats; type: functional
Summary of the method: (§3)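 Male Zucker diabetic fatty (ZDF) rats dosed orally with vehicle or compound in vehicle.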

[6] = test system: Rattus norvegicus; assay: Effect on percent change in weight of liver to body at 10 mg/kg was measured in vivo in rats; type: functional; summary of the method: as §3
[7] = test system: Mus musculus; assay: Antihyperglycemic activity of compound at 100 mg/kg was measured as percent glycosylated hemoglobin in vivo in mice; type: functional
Summary of the method: (§4)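 Male diabetic db/db mice given vehicle or compound in vehicle orally.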

[8] = test system: Rattus norvegicus; assay: Antihyperglycemic activity of compound at 3 mg/kg was measured as percent glycosylated hemoglobin in vivo in rats; type: functional; summary of the method: as §3
[9] = test system: Mus musculus; assay: Effect on aspartate aminotransferase release by liver at 30 mg/kg was measured in vivo in mice; type: functional; summary of the method: as §4
[10] = test system: Mus musculus; assay: Effect on lipid hydrolysis at 10 mg/kg was measured in vivo in mice; type: functional
Summary of the method: (§5)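 Male diabetic db/db mice were given the test agent orally in vehicle, with a vehicle-only control group.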

[11] = test system: Mus musculus; assay: Effect on lipid hydrolysis at 100 mg/kg was measured in vivo in mice; type: functional; summary of the method: as §5
[12] = test system: Rattus norvegicus; assay: Antihyperglycemic activity of compound was determined in vivo in rats; type: functional
Summary of the method: (§6)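 Male Zucker diabetic fatty (ZDF) rats were given the test agent orally in vehicle, with a vehicle-only control group.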

[13] = test system: Rattus norvegicus; assay: Effect on percent change in weight of liver to body at 3 mg/kg was measured in vivo in rats; type: functional; summary of the method: as §3
[14] = test system: Rattus norvegicus; assay: Antihyperglycemic activity of compound at 10 mg/kg was determined in vivo in rats; type: functional; summary of the method: as §6
[15] = test system: Rattus norvegicus; assay: Antihyperglycemic activity of compound at 3 mg/kg was determined in vivo in rats; type: functional; summary of the method: as §6
[16] = test system: Rattus norvegicus; assay: Effect on lipid hydrolysis at 10 mg/kg was measured in vivo in rats; type: functional; summary of the method: as §6
[17] = test system: Mus musculus; assay: Effect on nonesterified free fatty acid at 10 mg/kg was measured in vivo in mice; type: functional; summary of the method: as §4
[18] = test system: Mus musculus; assay: Effect on percent change in weight of liver to body at 100 mg/kg was measured in vivo in mice; type: functional; summary of the method: as §4
[19] = test system: Rattus norvegicus; assay: Effect on lipid hydrolysis at 30 mg/kg was measured in vivo in rats; type: functional; summary of the method: as §6
[20] = test system: Rattus norvegicus; assay: Antihyperglycemic activity of compound at 10 mg/kg was measured as percent glycosylated hemoglobin in vivo in rats; type: functional; summary of the method: as §3
[21] = test system: Mus musculus; assay: Antihyperglycemic activity of compound at 30 mg/kg was determined in vivo in mice; type: functional; summary of the method: as §5
[22] = test system: Rattus norvegicus; assay: Effect on aspartate aminotransferase release by liver at 10 mg/kg was measured in vivo in rats; type: functional; summary of the method: as §3
[23] = test system: Rattus norvegicus; assay: Effect on lipid hydrolysis at 3 mg/kg was measured in vivo in rats; type: functional; summary of the method: as §6
[24] = test system: Rattus norvegicus; assay: Effect on nonesterified free fatty acid at 30 mg/kg was measured in vivo in rats; type: functional; summary of the method: as §3
[25] = test system: Mus musculus; assay: Antihyperglycemic activity of compound at 30 mg/kg was measured as percent glycosylated hemoglobin in vivo in mice; type: functional; summary of the method: as §4
[26] = test system: Mus musculus; assay: Effect on nonesterified free fatty acid at 30 mg/kg was measured in vivo in mice; type: functional; summary of the method: as §4
[27] = test system: Mus musculus; assay: Effect on lipid hydrolysis at 30 mg/kg was measured in vivo in mice; type: functional; summary of the method: as §5
[28] = test system: Rattus norvegicus; assay: Effect on percent change in weight of liver to body at 30 mg/kg was measured in vivo in rats; type: functional; summary of the method: as §3
[29] = test system: Mus musculus; assay: Effect on nonesterified free fatty acid at 100 mg/kg was measured in vivo in mice; type: functional; summary of the method: as §4
[30] = test system: Mus musculus; assay: Effect on aspartate aminotransferase release by liver at 10 mg/kg was measured in vivo in mice; type: functional; summary of the method: as §4
[31] = test system: Mus musculus; assay: Effect on percent change in weight of liver to body at 30 mg/kg was measured in vivo in mice; type: functional; summary of the method: as §4
[32] = test system: Rattus norvegicus; assay: Antihyperglycemic activity of compound at 30 mg/kg was measured as percent glycosylated hemoglobin in vivo in rats; type: functional; summary of the method: as §3
[33] = test system: Rattus norvegicus; assay: Effect on nonesterified free fatty acid at 3 mg/kg was measured in vivo in rats; type: functional; summary of the method: as §3
[34] = test system: Mus musculus; assay: Antihyperglycemic activity of compound at 10 mg/kg was measured as percent glycosylated hemoglobin in vivo in mice; type: functional; summary of the method: as §4
[35] = test system: Mus musculus; assay: Effect on percent change in weight of liver to body at 10 mg/kg was measured in vivo in mice; type: functional; summary of the method: as §4
[36] = test system: Rattus norvegicus; assay: Effect on nonesterified free fatty acid at 10 mg/kg was measured in vivo in rats; type: functional; summary of the method: as §3
[37] = test system: Mus musculus; assay: Antihyperglycemic activity of compound at 100 mg/kg was determined in vivo in mice; type: functional; summary of the method: as §5
[38] = test system: Mus musculus; assay: Effect on aspartate aminotransferase release by liver at 100 mg/kg was measured in vivo in mice; type: functional; summary of the method: as §4
[39] = test system: Mus musculus; assay: Antihyperglycemic activity of compound at 10 mg/kg was determined in vivo in mice; type: functional; summary of the method: as §5
[40] = test system: Rattus norvegicus; assay: Effect on aspartate aminotransferase release by liver at 30 mg/kg was measured in vivo in rats; type: functional; summary of the method: as §3
[41] = target: T1, Retinoic acid receptor RXR-alpha; assay: Effective concentration for Retinoid X receptor alpha activity in CV-1 cells; Partial agonist; type: functional, cell-based; summary of the method: as §2

CC1(C)CCC(C)(C)c2cc(Cc3coc(/C=C/C(=O)O)c3)ccc21
Ki [1]: 138 nM | Ki [2]: > 1000 nM

CC1(C)CCC(C)(C)c2cc(C3CCCc4oc(/C=C/C(=O)O)cc43)ccc21 (stereo in doubt; 60)
EC50 [3]: > 790 nM | EC50 [4]: 97 nM | Ki [1]: 90 nM | Ki [2]: > 1000 nM

O=C1NC(=O)/C(=C/c2ccc(-c3cccc(Br)c3)o2)S1
Ki [1]: 1500 nM

CC1(C)CCC(C)(C)c2cc(C3CCCc4oc(/C=C5/SC(=O)NC5=O)cc43)ccc21 (stereo unspecified)
EC50 [3]: > 10000 nM | EC50 [4]: 4 nM | Ki [1]: 20 nM | Ki [2]: > 1000 nM

CC1(C)CCC(C)(C)c2cc(C3CCCc4sc(CCC(=O)O)cc43)ccc21 (stereo unspecified)
EC50 [3]: > 10000 nM | EC50 [4]: 97 nM | Ki [1]: 200 nM | Ki [2]: > 1000 nM

Cc1oc(/C=C/C(=O)O)cc1Cc1ccc2c(c1)C(C)(C)CCC2(C)C
EC50 [3]: > 10000 nM | EC50 [4]: 106 nM | Ki [1]: 158 nM | Ki [2]: > 1000 nM

CC1(C)CCC(C)(C)c2cc(C3CCCc4oc(C(=O)O)cc43)ccc21 (stereo unspecified)
EC50 [4]: > 10000 nM | Ki [1]: > 3000 nM | Ki [2]: > 1000 nM

CC1(C)CCC(C)(C)c2cc(C3CCCc4oc(/C=C/C(=O)O)cc43)ccc21 (racemic)
Activity [5]: 98 U l-1 | Activity [6]: 6.56% | Activity [7]: 8.51% | Activity [8]: 7.75% | EC50 [3]: > 10000 nM | EC50 [4]: 3 nM | Activity [9]: 116 U l-1 | Activity [10]: 91 mg/dL | Activity [11]: 62 mg/dL | Ki [1]: 6 nM | Activity [12]: 118 mg/dL | Activity [13]: 5.74% | Activity [14]: 129 mg/dL | Activity [15]: 147 mg/dL | Activity [16]: 2199 mg/dL | Activity [17]: 0.45 m equiv l-1 | Activity [18]: 9.33% | Activity [19]: 1353 mg/dL | Activity [20]: 7.44% | Activity [21]: 309 mg/dL | Ki [2]: > 1000 nM | Activity [22]: 108 U l-1 | Activity [23]: 2462 mg/dL | Activity [24]: 0.38 m equiv l-1 | Activity [25]: 8.84% | Activity [26]: 0.56 m equiv l-1 | Activity [27]: 83 mg/dL | Activity [28]: 7.06% | Activity [29]: 0.4 m equiv l-1 | Activity [30]: 137 U l-1 | Activity [31]: 8.58% | Activity [32]: 7.04% | Activity [33]: 0.8 m equiv l-1 | Activity [34]: 9.41% | Activity [35]: 8.23% | Activity [36]: 0.49 m equiv l-1 | Activity [37]: 233 mg/dL | Activity [38]: 158 U l-1 | Activity [39]: 346 mg/dL | Activity [40]: 136 U l-1

COc1cc2c(cc1C1CCCc3oc(/C=C/C(=O)O)cc31)C(C)(C)CCC2(C)C (stereo unspecified)
EC50 [3]: > 10000 nM | Ki [1]: 20 nM | Ki [2]: > 1000 nM | EC50 [41]: 48 nM
